Assay results of several laboratories.
Target: Phosphatidylinositol 4-kinase beta (PI4KB, Homo sapiens, UniProt Q9UBF8)

| Structure (SMILES) | test | setting | measurement | value |
| --- | --- | --- | --- | --- |
| O=C(Nc1nccs1)C(c1cc(F)ccc1O)N1Cc2ccccc2C1=O (stereo not shown) | enzyme activity, inhibitor | 1 µM | inhibition | 9% |
| O=C(Nc1cnc(Oc2ccc(F)cc2)nc1)N1CCc2ncccc2[C@@H]1c1ccc(F)cc1 | cell-free assay, competition with immobilised ligand | 1 µM | remaining binding | 89% |
| Cc1ccc(C(=O)Nc2ccc(CN3CCN(C)CC3)c(C(F)(F)F)c2)cc1C#Cc1cnc2cccnn12 | enzyme activity, inhibitor | 23.5 nM | remaining activity | 89% |
| CCCCNc1ncc2c(-c3ccc(F)cc3)nn(C[C@H]3CC[C@H](N)CC3)c2n1 | target engagement in cells, inhibitor, chemoproteomics | 20 mM | inhibition | 29.3% |
| O=C(CSc1nc2nccnc2c(=O)n1CCc1ccccc1)Nc1ccccc1 | enzyme activity, inhibitor | 10 µM | inhibition | < 20% |
| CC1CCCN1c1nccc(-c2cnn3ncccc23)n1 (stereo not shown) | binding | 1 µM | remaining binding | 100% |
| CS(=O)(=O)Nc1cccc(-c2csc(NC(=O)CSc3nc4nccnc4c(=O)n3CCc3ccccc3)n2)c1 | enzyme activity, inhibitor | 10 µM | inhibition | 17% |
| CN(C)CC#Cc1ccc(OCCCc2sc(N3CCc4cccc(C(=O)Nc5nc6ccccc6s5)c4C3)nc2C(=O)O)c(F)c1 | cell-free assay, competition with immobilised ligand | 1 µM | remaining binding | 100% |
| c1ccc(CNc2nc(N3CCOc4ccccc43)nc3c2CCCC3)cc1 | target engagement in cells, inhibitor, chemoproteomics | 20 mM | inhibition | -16.5% |
| Nc1ncnc2occ(-c3ccc(NC(=O)Nc4cc(C(F)(F)F)ccc4F)cc3)c12 | enzyme activity, inhibitor | 20 µM | remaining activity | 5.9% |
